Screening results (PubChem)
HTRA1 inhibitor – inhibitors of human serine peptidase HTRA1; Q92743; recombinant HTRA1, FP-rhodamine activity-based probe, fluorescence polarization; inhibition, % at 5.96 µM; actives 0.5% (n = 340,000); in the data active = inhibition above about 36%;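 also: 0% = enzyme with DMSO and 100% = wells lacking enzyme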
SIAE inh – human SIAE inhibition, primary screen; inhibition, % at 9.66 µM; SIAE FP-Rh probe binding, fluorescence polarization; AID 1053197; Q9HAT2; actives 0.69% (n = 370,000);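 active = inhibition above a cutoff: mean of compounds within the control limits plus 3 SD of those, cut at about 17% in these data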;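 also: 0% = plate median of compound wells and 100% = probe without SIAE protein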
Target sequence (Q9HAT2 whole entry, looked up): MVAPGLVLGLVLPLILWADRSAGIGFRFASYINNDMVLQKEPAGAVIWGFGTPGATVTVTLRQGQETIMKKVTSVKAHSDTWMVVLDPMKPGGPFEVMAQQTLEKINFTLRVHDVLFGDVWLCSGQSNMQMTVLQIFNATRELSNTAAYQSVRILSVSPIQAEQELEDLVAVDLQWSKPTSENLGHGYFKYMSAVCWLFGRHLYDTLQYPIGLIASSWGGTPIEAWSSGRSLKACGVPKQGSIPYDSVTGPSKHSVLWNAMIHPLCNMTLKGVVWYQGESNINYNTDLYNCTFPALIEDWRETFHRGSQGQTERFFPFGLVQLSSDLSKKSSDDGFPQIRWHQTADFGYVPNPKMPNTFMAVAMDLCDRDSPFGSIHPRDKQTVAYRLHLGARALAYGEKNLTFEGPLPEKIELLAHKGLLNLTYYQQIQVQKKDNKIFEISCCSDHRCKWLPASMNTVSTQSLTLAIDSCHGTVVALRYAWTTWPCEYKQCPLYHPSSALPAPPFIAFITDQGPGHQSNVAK
mABHD4 FP – inhibits mouse alpha/beta hydrolase domain 4; actives 0.54% (n = 370,000); purified mABHD4, FP-Rh probe fluorescence polarization; inhibition, % at 8.92 µM; Q8VD66; AID 720543;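 active = inhibition exceeding the mean over every tested compound plus 3 SD, cut at about 30% in these data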;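 also: 0% = plate median of compound wells and 100% = S159A mutant with DMSO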
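Assay system: mABHD4 protein; medium: HEPES pH 7.0, NaCl, Pluronic buffer; dosing: 8.92 µM, single dose; schedule: 45 min + 60 min at 25 °C; signal: FP readout, ex 525 nm / em 598 nm; read-out: normalized percent inhibition of probe labeling; repeats: single replicate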
pPAFAH inh – pPAFAH (human) enzyme inhibition; Q13093; recombinant pPAFAH, FP-rhodamine probe fluorescence polarization; inhibition, % at 3.39 µM; actives 1.5% (n = 330,000); AID 463082;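 active = inhibition above the mean inhibition across the screen plus 3 SD, cut at about 25% in these data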;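 also: inhibitors block binding of the rhodamine activity-based probe so polarization drops; 0% = enzyme with DMSO and 100% = wells lacking pPAFAH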
TCR CD3 inh – blocks the human TCR-CD3 interaction. TAMRA-labeled TCR probe fluorescence, biochemical. inhibition, % at 9.4 µM. actives 0.37% (n = 360,000). AID 651800;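 also: recombinant mutant TCR 2C K166C tagged with TAMRA read by polarization; 0% = receptor in buffer alone and 100% = receptor with positive control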
BSA probe FL – interferes with TAMRA-BSA probe, flagging TCR-CD3 hits. shares compounds with TCR CD3 inh. TAMRA-labeled BSA probe fluorescence counterscreen. inhibition, % at 9.4 µM. actives 10% (n = 1,200); in the data active = inhibition above about 23%;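 also: 0% = buffer low control and 100% = reference high control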
TCR-CD3 conf – TCR-CD3 interaction inhibition, confirmation. shares compounds with TCR CD3 inh. TAMRA-labeled TCR probe fluorescence binding assay. inhibition, % at 9.4 µM. actives 48% (n = 1,200)
Numbers without * were called inactive; x = no result given. Compounds with a hit are over-represented: about 2.3% of the library has one in this group of screens. Rule as the data show it, unless noted: active = inhibition above about 19%; inactive = the rest.

SMILES | HTRA1 inhibitor | SIAE inh | mABHD4 FP | pPAFAH inh | TCR CD3 inh | BSA probe FL | TCR-CD3 conf
O=C(COC(=O)c1ccc(OC(F)F)cc1)Nc1cccc(S(=O)(=O)NC2=NCCC2)c1 | 8 | 1 | 4 | 1 | 40* | 3 | -1
COc1ccc(NC(=S)Nc2ccc3cn[nH]c3c2)cc1 | 4 | 5 | 8 | 3 | -5 | x | x
OCCN(Cc1ccccc1)CC(O)COc1ccc(-c2ccccc2)cc1 (stereo not drawn) | -34 | -7 | -3 | 9 | 2 | x | x
C#CCOCCOCCOCCNc1nc(N2CCOCC2)nc(N2CCN(C(=O)[C@H](Cc3ccc(O)cc3)n3cc([C@@H](N)C(C)CC)nn3)CC2)n1 (stereo partly drawn) | -1 | 2 | 6 | 5 | 20* | -5 | 2
CC(C)Cc1nc2sc3c(=O)[nH]cnc3c2c2c1CCCC2 | -5 | 2 | 6 | 3 | 20* | 5 | 7
O=C(N/N=C/c1c(O)n(Cc2ccco2)c(=O)[nH]c1=O)c1ccccc1 | 14 | 15 | 16 | 7 | 23* | -2 | 20*
COc1ccc(NC(=O)COC(=O)c2ccc3c(c2)OCCO3)cc1 | 0 | -1 | 0 | x | -5 | x | x
O=c1c2ccccc2nc(COc2ccccc2)n1/N=C/c1ccc(O)cc1O | 13 | 4 | 12 | 14 | 21* | -9 | 21*
S=c1nc(C2COc3ccccc3O2)[nH][nH]1 (stereo not drawn) | 10 | 1 | -1 | 3 | 0 | x | x
O=C1C(=Cc2cn(-c3ccccc3)nc2-c2ccc(OCc3ccccc3)cc2)SC(=S)N1CCS(=O)(=O)O | x | -97 | -106 | x | 26* | 1 | 19*
O=C(NNC(=O)c1cc(-c2ccncc2)nc2ccccc12)c1ccccc1O | 20 | -1 | 8 | 8 | 28* | -10 | 21*
CC(C)C(=O)Nc1ccc(C(=O)NNC(=S)NC(=O)c2ccccc2[N+](=O)[O-])cc1 | 6 | 4 | 3 | -4 | 26* | -1 | 33*
COc1cccc(OC)c1C(=O)NC(=S)Nc1cc(-c2nc3ccccc3[nH]2)ccc1Cl | -98 | -155 | -107 | -38 | 60* | 19 | 18
C/C(=N\NC(=O)CCc1ccccc1)C1C(=O)c2ccccc2C1=O | 13 | 3 | 20 | 12 | 19* | -6 | 5
Cc1ccc(C2Nc3ccc4ccccc4c3C3=C2C(=O)CC(C)(C)C3)o1 (stereo not drawn) | -9 | x | x | 11 | x | x | x
C#CCn1c(=NC(=O)c2ccc(S(=O)(=O)N3CCCc4ccccc43)cc2)sc2cc(S(N)(=O)=O)ccc21 | -128 | -130 | -109 | -23 | 21* | 19 | 23*
Cc1ccc2nc(N3C(=O)C(O)=C(C(=O)c4ccc(C)o4)C3c3ccco3)sc2c1 (stereo not drawn) | 3 | 2 | 15 | 18 | 0 | x | x
O=S1(=O)c2ccc(N3CCN(Cc4ccccc4F)CC3)cc2Oc2ccccc2CN1Cc1cn(Cc2cccc(F)c2)nn1 | x | -6 | 17 | x | x | x | x
CCCCN1C(=O)N2Cc3cc(OC)ccc3C2CS1(=O)=O (stereo not drawn) | x | -3 | 4 | x | x | x | x
CCOC(=O)Cc1nc(N2CCN(C=O)CC2)c2c(C)c(C(=O)OCC)sc2n1 | x | 3 | -2 | x | x | x | x
O=C(C#Cc1ccccc1)Nc1ccccc1F | -1 | -2 | -4 | 0 | 7 | x | x
C=CCN(CC#Cc1ccc(C(F)(F)F)cc1)CC=C | x | 6 | -6 | x | x | x | x
Cc1cc(C)c2c(N)c(C(=O)NN)sc2n1 | 28 | 13 | 14 | 18 | 38* | -8 | 29*
O=C(NNS(=O)(=O)c1ccc([N+](=O)[O-])cc1)c1ccccc1 | 0 | 5 | -2 | x | 5 | x | x
CC(COc1cccc([N+](=O)[O-])c1)CN1CCC(C(O)(c2ccccc2)c2ccccc2)CC1 (stereo not drawn) | x | -1 | 3 | x | x | x | x
SMILES | HTRA1 inhibitor | SIAE inh | mABHD4 FP | pPAFAH inh | TCR CD3 inh | BSA probe FL | TCR-CD3 conf
O=C(NNC(=O)c1ccccc1O)c1ccc(S(=O)(=O)Nc2ccccc2)cc1 | 13 | 12 | 10 | 17 | 29* | -19 | 9
Cc1nn(C)c(C(=O)N/N=C/c2ccc(Br)cc2)c1Cl | -4 | -1 | 13 | 1 | 21* | 1 | 3
CCN(C(=O)COC(=O)c1ccc(Sc2ncn[nH]2)c([N+](=O)[O-])c1)c1ccccc1C | x | 0 | 12 | x | x | x | x
C[C@@H]1CN([C@H](C)CO)C(=O)c2cc(NC(=O)Nc3cccc4ccccc34)ccc2O[C@H]1CN(C)Cc1ccc(C(F)(F)F)cc1 | -51 | -66 | -25 | -6 | 25* | -2 | 4
COC(=O)C1=C(C)N(Cc2ccccc2C(F)(F)F)C(=NCc2ccc(C(F)(F)F)cc2)NC1c1ccc(Cl)cc1 (stereo not drawn) | x | -10 | -1 | x | -3 | x | x
COc1ccc(C(=O)CSc2nnc(-c3ccccc3)n2-c2ccc(Cl)cc2)cc1 | x | 2 | -2 | x | x | x | x
Nc1nonc1N/N=C\c1ccccc1 | -1 | -3 | 6 | 4 | -8 | x | x
CCOc1ccc(NS(=O)(=O)c2ccc(C(=O)NNC(=O)c3ccccc3O)cc2)cc1 | 22 | 9 | -1 | 26* | 23* | -9 | 23*
NC(=O)CCC1NC(=S)N(Cc2ccccc2)C1=O (stereo not drawn) | -1 | 3 | 1 | -2 | 34* | 13 | 45*
C=CCNC(=S)NNC(=O)c1cccn(Cc2cccc(Cl)c2)c1=O | 9 | -4 | 7 | 5 | 27* | -4 | 25*
C[C@H](CO)N1C[C@H](C)[C@@H](CN(C)C(=O)Nc2ccc(C(F)(F)F)cc2)Oc2ccc(NC(=O)Nc3ccc(C(F)(F)F)cc3)cc2C1=O | -165 | -110 | -157 | -33 | 76* | 25* | 48*
CC1=C(C(=O)N2CCCCCC2)CC(CC(=O)NCCc2ccccn2)C(=O)N1CCC1=CCCCC1 (stereo not drawn) | x | 9 | 2 | x | -1 | x | x
O=C(/C=C/c1cccs1)c1ccc(NC(=O)c2cccc(Br)c2)cc1 | -54 | -13 | -36 | 7 | 42* | 3 | 12
C[C@H]1COc2cc(F)ccc2S(=O)(=O)N1C | x | -2 | 5 | x | x | x | x
COc1ccc(C=Nn2c(-c3ccc(F)cc3)n[nH]c2=S)c(OC)c1OC | x | 7 | -2 | x | x | x | x
Cc1[nH]c2ccccc2c1CC(=O)Nc1ccc(Nc2cccnc2)c(-c2ccc(F)c(F)c2)c1 | x | 17 | 27 | x | 4 | x | x
CN(CCc1ccccn1)C(=O)c1ccc2c(c1)ncn2C1CCCCC1 | x | 2 | 3 | x | x | x | x
Cc1cc(C)nc(NS(=O)(=O)c2ccc(NC(=O)C3COc4ccccc4O3)cc2)n1 (stereo not drawn) | x | 0 | -1 | 4 | -4 | x | x
CN(Cc1ccccc1)C(=O)COC(=O)COc1ccc(Cl)cc1 | -1 | -3 | -3 | 24 | -4 | x | x
